One data set deals with Rattus norvegicus. As to the kind of experiment: Antiarrhythmic activity in aconitine-intoxicated iv dosed Ivanovas rat assessed as inhibition of ventricular dysfunction. The data set is classed as functional, Heart. In outline:
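Male Ivanovas rats (300–350 g) were anaesthetised with urethane 1.25 g/kg ip. Compound was given iv at 5 mg/kg 5 min before saphenous vein infusion of aconitine ([…], 0.1 ml/min). Lead II ECG was recorded every 30 s. Read-out was aconitine per 100 g causing ventricular extrasystoles, tachycardia and fibrillation versus untreated controls. Used 24 rats/compound; Student's t-test.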

A further data set has as its system Mus musculus. As to the kind of experiment: Antianxiety activity in ip dosed Albino mouse assessed as increase in locomotor activity after 30 mins relative to Diazepam. The data set is classed as functional.
Data set [1] in a line: Acute toxicity in rat. It is filed as organism-based. Particulars: in vivo.

Molecules are shown by their SMILES.

What is called LD50 is the dose at which mortality reaches 50%. Read a high LD50 as lower toxicity. `COc1cccc(NC(=O)c2c(NC(=O)c3ccccc3)sc3c2CCCC3)c1`: in the data set on Rattus norvegicus, the LD100 increase stood at 67.9%. For the same compound, in the data set on Mus musculus, the Ratio was found to be 2. This compound registered a median lethal dose (LD50) in data set [1] of 236 mg/kg.

Turning to `N=c1oc(-c2ccccc2)nc2sc3c(c12)CCCC3`, the LD100 increase with Rattus norvegicus came to 68.15%. Besides, the Ratio with Mus musculus is 3. The compound further returned a median lethal dose (LD50) in data set [1] of 224 mg/kg.

On to `N#Cc1c(N2C(=S)N=C(c3ccccc3)OC2c2ccccc2)sc2c1CCCC2` (centres undefined), for which, in the data set on Rattus norvegicus, the LD100 increase worked out at 84%. Moreover, the Ratio with Mus musculus came to 16. In data set [1], this compound came in with an LD50 of 297 mg/kg.

For `N#Cc1c(N2C(=O)C=CC2=O)sc2c1CCCC2`, the Ratio with Mus musculus is given as 3. This compound also displayed an LD50 in data set [1] of 234 mg/kg.

Take `N=c1oc(/C=C/c2ccccc2)nc2sc3c(c12)CCCC3`: the LD100 increase in the data set with Rattus norvegicus stood at 80.1%. For the same compound, the Ratio in the data set with Mus musculus was determined as 6. This compound also gave a 50% lethal dose (LD50) in data set [1] of 244 mg/kg.

In data set [1], `O=C1CC2(CCCC2)CC(=O)N1CCCCN1CCN(c2ncccn2)CC1` [BUSPIRONE] showed an LD50 of 113 mg/kg.

As for `N#Cc1c(NC(=O)CCl)sc2c1CCCC2`, in the data set on Rattus norvegicus, the LD100 increase was 73.1%. Besides, the Ratio in the data set on Mus musculus amounted to 3. For the same compound, the LD50 in data set [1] worked out at 194 mg/kg.

On to `COc1cccc(-n2c(=S)[nH]c3sc4c(c3c2=O)CCCC4)c1`, for which, in the data set on Rattus norvegicus, the LD100 increase is recorded as 76%. In the data set with Mus musculus, the Ratio turned out to be 3. The compound further showed an LD50 in data set [1] of 210 mg/kg.

In the case of `N#Cc1c(/N=C/c2ccccc2)sc2c1CCCC2`, in the data set with Rattus norvegicus, the LD100 increase is 73.6%. For the same compound, in the data set with Mus musculus, the Ratio amounted to 2. The compound also yielded a 50% lethal dose (LD50) in data set [1] of 246 mg/kg.

`COc1cccc(-n2nnc3sc4c(c3c2=O)CCCC4)c1`: the LD100 increase in the data set with Rattus norvegicus is listed as 75%. Moreover, in the data set with Mus musculus, the Ratio worked out at 4. The same compound returned an LD50 in data set [1] of 124 mg/kg.

`N#Cc1c(-n2c(O)csc2=N)sc2c1CCCC2`: in the data set with Rattus norvegicus, the LD100 increase is reported as 82.1%. The Ratio in the data set on Mus musculus amounted to 12. Moreover, the LD50 in data set [1] was 274 mg/kg.

Turning to `N#Cc1c(NC(=O)/C=C/c2ccccc2)sc2c1CCCC2`, the LD100 increase in the data set on Rattus norvegicus worked out at 77.5%. In addition, in the data set with Mus musculus, the Ratio stood at 5. For the same compound, in data set [1], the LD50 was determined as 186 mg/kg.

As to `N#Cc1c(NC(=S)NC(=O)c2ccccc2)sc2c1CCCC2`, in the data set with Rattus norvegicus, the LD100 increase is 84%. Besides, the Ratio with Mus musculus is given as 10. The compound also came in with an LD50 in data set [1] of 175 mg/kg.

`N#Cc1c(N)sc2c1CCCC2`: the Ratio in the data set with Mus musculus came out at 1. For the same compound, the LD50 in data set [1] amounted to 152 mg/kg.

As for `CCN(CC)CC(=O)Nc1c(C)cccc1C` [LIDOCAINE], the LD100 increase in the data set on Rattus norvegicus was found to be 65%.

`COc1cccc(-n2c(-c3ccccc3)nc3sc4c(c3c2=O)CCCC4)c1`: the LD100 increase with Rattus norvegicus is 70.1%. The Ratio in the data set with Mus musculus is 5. The compound further showed an LD50 in data set [1] of 136 mg/kg.

As to `COc1cccc(NC(=O)c2c(N)sc3c2CCCC3)c1`, in the data set on Mus musculus, the Ratio amounted to 4. For the same compound, in data set [1], the LD50 was 121 mg/kg.

Take `CCN(CC)CCNC(=O)c1ccc(N)cc1` [PROCAINAMIDE]: the LD100 increase in the data set on Rattus norvegicus is 65%.

With `COc1cccc(-n2c(/C=C/c3ccccc3)nc3sc4c(c3c2=O)CCCC4)c1`, the LD100 increase in the data set with Rattus norvegicus worked out at 82%. The Ratio in the data set with Mus musculus is reported as 7. Further, the LD50 in data set [1] is 243 mg/kg.

As for `N=c1c2c3c(sc2nc(S)n1C(=O)c1ccccc1)CCCC3`, in the data set with Rattus norvegicus, the LD100 increase is 84.3%. Besides, the Ratio with Mus musculus was found to be 5. This compound had an LD50 in data set [1] of 221 mg/kg.

As for `COc1cccc(NC(=O)c2c(NC(=O)/C=C/c3ccccc3)sc3c2CCCC3)c1`, the LD100 increase with Rattus norvegicus is 74.6%. Moreover, the Ratio in the data set on Mus musculus is on record as 5. The same compound returned an LD50 in data set [1] of 276 mg/kg.
